Screens as filed in PubChem BioAssay.
NR3A LBD binder: modulates the human NR3A ligand-binding domain; AID 1259313; Tm shift relative to glycine control, % at 25 µM; NR3A LBD differential scanning fluorimetry, Tm shift; 0% = protein alone, 100% = glycine-bound protein; 2.5% of 340,000 active;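 active = melting temperature shift of at least 10% of the positive control shift, at one fixed dose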
EBV gp42 block: inhibitors of Epstein-Barr virus glycoprotein 42. AID 1085. Fluorescence polarization binding assay, mP read-out. 0.42% of 220,000 active. Q1HVG2. inhibition, % (tested at 21.74 µM); in the data active = inhibition above about 50%
Target sequence (Q1HVG2 whole entry, looked up): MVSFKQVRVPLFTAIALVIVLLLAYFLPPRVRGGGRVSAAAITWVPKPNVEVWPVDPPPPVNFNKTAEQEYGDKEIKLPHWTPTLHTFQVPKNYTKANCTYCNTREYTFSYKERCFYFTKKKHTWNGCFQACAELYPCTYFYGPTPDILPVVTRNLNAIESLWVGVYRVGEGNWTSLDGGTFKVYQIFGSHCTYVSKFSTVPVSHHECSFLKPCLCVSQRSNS
TbMetRS inhib: blocks T. brucei methionyl-tRNA synthetase activity; 0.4% of 360,000 active; inhibition, % at 11.9 µM; AID 624268; purified T. brucei MetRS, ATP depletion, Kinase-Glo luminescence;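 active = inhibition above a per-plate cutoff of the control wells' mean inhibition plus 3 SD, cut at about 5.5% in these data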;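 note: 0% = DMSO wells median and 100% = median of wells with control inhibitor compound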
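assay system = parasite MetRS enzyme | timing = 15 min preincubation, 2 h reaction, all 25 °C | evaluation = percent inhibition relative to median high and low control wells | medium = HEPES buffer containing pyrophosphatase, BSA, spermine, DTT | compound = single dose, 11.9 µM final nominal, 0.9% final DMSO | detection = Kinase-Glo luminescence, ATP depletion format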
CHOP inhibitor: blocks CHOP induction under ER stress | CHO-K1 CHOP-promoter luciferase, tunicamycin-induced, 15-18 h | inhibition, % at 10 µM | 3.8% of 220,000 active;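 active = compounds that reduced the stress-induced luciferase reporter signal by more than about 70% of percent inhibition, limit read from the data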;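 note: 0% = tunicamycin plus vehicle and 100% = wells without tunicamycin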
WT yeast gro inh: growth inhibition of WT yeast, mitochondrial fusion screen; AID 1362; mitochondrial fusion phenotypic screen, WT strain; inhibition, % at 10 µM; 2.1% of 190,000 active; in the data active = inhibition above about 58%; tested in S. cerevisiae
MPTP inh: blocks calcium-induced mitochondrial swelling; isolated mouse mitochondria, Ca2+ swelling absorbance, 30 min; inhibition, % at 10 µM; 1.4% of 360,000 active;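 active = inhibition of 50% or more, scaled per plate between neutral and stimulator controls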;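 note: 0% = DMSO wells given calcium and 100% = 1 mM EGTA wells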
CHOP confirm: confirmation of CHOP induction inhibitors. 45% of 2,100 active. AID 504437. shares compounds with CHOP inhibitor. CHO-CHOP promoter luciferase reporter, tunicamycin-induced, luminescence. inhibition, % at 10 µM;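 active = mean of three repeat readings of reporter signal inhibition above a set limit, cut at about 70% in these data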;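 note: 0% = tunicamycin plus vehicle and 100% = wells lacking tunicamycin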
An asterisk follows results filed as active. An excerpt weighted towards active compounds, which were near 6.4% of everything screened.

Results for CCn1ncc(/C=C/C(=O)NCc2cnn(C)c2C)c1C ?
NR3A LBD binder: 1.2; EBV gp42 block: 7.1; TbMetRS inhib: -0.2; CHOP inhibitor: 8.8; WT yeast gro inh: -4.0; MPTP inh: -1.7

How did O=S(=O)(Nc1ccc(-c2csc(-c3ccccc3)n2)cc1)c1ccc(F)cc1 do in these assays?
NR3A LBD binder: 22.2*; EBV gp42 block: -1.1; TbMetRS inhib: -0.3; CHOP inhibitor: 104.8*; WT yeast gro inh: 92.4*; MPTP inh: 6.8; CHOP confirm: 36.2

What do the screens show for `COc1cc(/C=C(/C#N)c2nc3ccccc3[nH]2)ccc1OCC(=O)Nc1ccccc1C(C)C`?
NR3A LBD binder: 5.8; EBV gp42 block: -3.7; TbMetRS inhib: -0.3; CHOP inhibitor: 107.5*; WT yeast gro inh: -10.3; MPTP inh: 0.9; CHOP confirm: 116.3*

How did CC(=O)Nc1ccc(S(=O)(=O)N2CCN(S(=O)(=O)c3ccccc3)CC2)cc1 do in these assays?
NR3A LBD binder: -1.1; TbMetRS inhib: -0.2; MPTP inh: -1.0

What do the screens show for `COc1ccc(CNS(=O)(=O)c2ccc(N3CCCC3)cc2Br)cc1`?
NR3A LBD binder: -2.5; TbMetRS inhib: -0.7; MPTP inh: 1.3

What do the screens show for `CCOC(=O)c1ccc(NC(=S)N2CCSC2c2ccc(OC)cc2)cc1` (stereo not given)?
NR3A LBD binder: 8.4; EBV gp42 block: -4.6; TbMetRS inhib: 0.2; CHOP inhibitor: 29.1; WT yeast gro inh: 11.1; MPTP inh: 22.9

Results for Cc1occc1-c1nnc(SCC(=O)Nc2ccccn2)o1 ?
NR3A LBD binder: 0.9; EBV gp42 block: -1.9; TbMetRS inhib: -1.3; CHOP inhibitor: 0.7; WT yeast gro inh: 14.4; MPTP inh: -0.9

What do the screens show for `C=C(C)COc1ccc(-c2[nH]ncc2-c2ccccc2)c(O)c1`?
NR3A LBD binder: 2.2; EBV gp42 block: -2.9; TbMetRS inhib: 0.1; CHOP inhibitor: 101.7*; WT yeast gro inh: 70.5*; MPTP inh: 5.0; CHOP confirm: 24.4

How did COC(=O)c1sc(-c2ccc(C(C)(C)C)cc2)cc1NC(=O)c1ccccc1C(=O)O do in these assays?
NR3A LBD binder: -437.0; EBV gp42 block: 9.0; TbMetRS inhib: -0.2; CHOP inhibitor: 105.6*; MPTP inh: 5.7; CHOP confirm: 116.5*

How did C/C=C/c1ccc(OCCCCOc2c(OC)cccc2OC)c(OC)c1 do in these assays?
NR3A LBD binder: 1.3; EBV gp42 block: -3.3; TbMetRS inhib: 0.0; CHOP inhibitor: 58.3; WT yeast gro inh: 1.1; MPTP inh: 1.2

How did Cc1ccc(C)c(S(=O)(=O)ON2C(=O)c3ccccc3C2=O)c1 do in these assays?
NR3A LBD binder: 5.4; EBV gp42 block: 1.6; TbMetRS inhib: -0.4; CHOP inhibitor: 106.3*; WT yeast gro inh: 22.0; MPTP inh: 5.8; CHOP confirm: 105.5*

How did C=CCc1cccc(/C=N/NC(=O)CCC(=O)Nc2ccc(F)cc2)c1O do in these assays?
NR3A LBD binder: -7.2; EBV gp42 block: -16.7; TbMetRS inhib: 0.7; CHOP inhibitor: 102.5*; WT yeast gro inh: -4.5; MPTP inh: 8.8; CHOP confirm: 29.1

How did O=c1[nH]c(=O)n(Cc2ccco2)c2c1C(C(F)(F)F)(C(F)(F)F)N=C(c1ccc(F)cc1)N2 do in these assays?
NR3A LBD binder: 2.2; EBV gp42 block: -11.1; TbMetRS inhib: -0.8; CHOP inhibitor: 100.5*; WT yeast gro inh: 12.3; MPTP inh: 27.8; CHOP confirm: 86.8*

Results for CCOC(=O)C(=O)NCc1ccc(/C=C2/N=C(C)C(C(=O)OCC)=C2O)o1 ?
NR3A LBD binder: 0.6; EBV gp42 block: -12.9; TbMetRS inhib: -0.6; CHOP inhibitor: 5.9; WT yeast gro inh: -15.1; MPTP inh: 1.2

Results for CCCOC(=O)c1ccc(Oc2c(-c3ccc(O)cc3O)n[nH]c2C)cc1 ?
EBV gp42 block: -13.7; TbMetRS inhib: 0.0; CHOP inhibitor: 105.0*; WT yeast gro inh: 56.7; MPTP inh: -14.4; CHOP confirm: 69.0

Results for CCOc1ccc(-n2c(=O)c3c4c(sc3n(CC(=O)NCC3CCCO3)c2=O)CCC4)cc1 (stereo not given) ?
NR3A LBD binder: 0.9; EBV gp42 block: -5.6; TbMetRS inhib: -0.7; CHOP inhibitor: 6.8; WT yeast gro inh: 12.3; MPTP inh: 1.5

What do the screens show for `CCOc1ccc(Cn2c3ccc(OC)cc3c3nc4ccccc4nc32)cc1`?
NR3A LBD binder: 2.4; EBV gp42 block: 123.3*; TbMetRS inhib: 0.3; CHOP inhibitor: 105.5*; WT yeast gro inh: -32.9; MPTP inh: 0.7; CHOP confirm: -5.1

How did Cc1ccc(Sc2ncccc2C(=O)O)c(C)c1 do in these assays?
NR3A LBD binder: -0.7; EBV gp42 block: -3.3; TbMetRS inhib: -0.4; CHOP inhibitor: -0.3; WT yeast gro inh: -2.4; MPTP inh: 0.5
